# PMC11661184 (bioRxiv, 2024)
# “Also recorded” adds a separate entry of the source.
# Columns and labels:
# [1] = target: 3xFLAG-TurboID-CaM C-lobe (human); assay: proximity labelling
# hTRPA1^Δ1109–1119 = assay: TEVC block of residual current, hTRPA1^Δ1109–1119; type: cell-based, human; settings: 10 µM A-967079
# CaM (Calmodulin-agarose) = assay: CaM-agarose pulldown of TRPA1 constructs; type: binding
# In short: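 HEK293T cells were transfected with tagged TRPA1 constructs and lysed after 16-24 h in Tris pH 8.0 buffer containing 5 mM DDM and 500 µM EGTA. Free Ca²⁺ was set with CaCl₂, calculated from EGTA constants. 100 µg lysate was incubated with CaM-agarose for 1 h at 4 °C, washed, then eluted with 5 mM EGTA. Detection was by anti-FLAG or anti-MBP immunoblot, with tubulin input control. Enrichment is relative to the maximum within each replicate.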
# CaM12 = CaM12 (Homo sapiens, UniProt P0DP23); assay: Isothermal titration calorimetry, CaM12; type: binding; settings: ITC, 2 mM Ca2+
# In short: (§1)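 The ITC cell held 15 µM CaM variant and the syringe 810 µM hTRPA1¹⁰⁸⁹⁻¹¹¹⁹ peptide. Both were buffer-matched in storage buffer (50 mM Tris pH 8.0, 150 mM NaCl, 2 mM CaCl₂, 0.1 mM PMSF). There were 35 injections spaced 240 s apart, with stirring at 290 RPM. Data were fitted to a one-site model.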
# 15N-labeled CaM12 = assay: 15N-1H HSQC NMR, CaM12; type: binding, human; settings: 1:1 molar ratio, 25 °C, 700 MHz
# WT CaM = WT CaM (Homo sapiens, UniProt P0DP23); assay: Isothermal titration calorimetry, WT CaM; type: binding; settings: ITC, 2 mM Ca2+
# In short: as §1
# 15N-labeled WT CaM = assay: 15N-1H HSQC NMR, WT CaM; type: binding, human; settings: 1:1 molar ratio, 25 °C, 700 MHz
# [2] = tested on: hTRPA1 expressed in Xenopus laevis oocytes; type: cell-based, human
# V5-tagged WT CaM = assay: Immunofluorescence co-localization with V5-WT CaM in Neuro2A cells; type: cell-based, human; settings: for Co-localization with WT CaM (deconvolved IF images): resting Neuro2A cells, Airyscan
# In short: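 Neuro2A cells were grown in DMEM with 10% FBS, transfected, then placed on poly-L-lysine coverslips for 16-20 h. Cells were fixed in 4% PFA, permeabilised with 0.1% Triton and blocked in 4% BSA. Staining used anti-V5 (1:500), Alexa488 anti-mouse (1:700) and Cy3 anti-FLAG (1:500), each for 45 min at RT. Airyscan images (63x oil) were deconvolved. Per-cell pixel-intensity Pearson's R used thresholds from mono-stained samples. Mean ± SD; two-tailed t-test.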
# TurboID-CaM C-lobe = assay: Proximity biotinylation in HEK293T cells; type: cell-based, human; settings: 50 µM biotin 15 min, basal Ca2+; n=4
# In short: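 HEK293T cells co-expressed 3xFLAG-TurboID or 3xFLAG-TurboID-CaM C-lobe with 3xFLAG-hTRPA1 variants. About 48 h post-transfection, 50 uM biotin was added to the culture medium. After 15 min, cells were lysed and proteins captured on anti-FLAG resin (1 h, 4 °C), then eluted with 125 µg/ml 3xFLAG peptide. Biotinylated proteins were detected with HRP-streptavidin (1:50,000).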
# [3] = tested on: hTRPA1 channel activity in HEK293T cells; assay: Ratiometric Ca2+ imaging of TRPA1 variant activity; type: cell-based, human; settings: baseline, 10 µM or 100 µM AITC; n=4
# In short: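 HEK293T cells (DMEM, 10% calf serum) were transiently transfected. At 16-24 h they were replated on poly-L-lysine glass, with parallel anti-FLAG immunoblot to check expression. One hour later cells were loaded with 10 µg/mL Fura-2 AM and 0.025% Pluronic F-127 in Ringer's for 1 h at RT. […] At least 90 cells per condition per experiment were analysed, with untransfected background subtracted. Mean ± SEM; two-tailed t-test.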
# [4] = tested on: hTRPA1 expressed in Xenopus laevis oocytes; assay: Two-electrode voltage clamp, Ca2+ potentiation and desensitization; type: cell-based, human; settings: for Potentiation by extracellular Ca2+ / Slowing of potentiation versus WT hTRPA1 / Slowing of desensitization versus WT hTRPA1: 1.8 mM Ca2+; for Potentiation by extracellular Ca2+: comparable peak current amplitudes; for Desensitization time constant / Potentiation time constant: 1.8 mM extracellular Ca2+, n=10 oocytes
molecule,measurement,setting,value
3xFLAG-WT hTRPA1 (wild type human TRPA1) (from UniProt O75762 1-1119) (natural protein),percent increase in biotinylation with TurboID-CaM C-lobe against free TurboID,[1],40%
CCC(=N\O)/C(C)=C/c1ccc(F)cc1 [A-967079],Inhibition of residual activity,hTRPA1^Δ1109–1119,inhibited
"hTRPA1^1089–1119: hTRPA1 distal C-terminus peptide, residues 1089–1119, bacterially purified and liberated from MBP (DRFKKEQMEQRNSRWNTVLRAVKAKTHHLEP)",CaM binding of MBP-tagged C-terminal peptides,"CaM (Calmodulin-agarose); MBP-tagged, expressed in HEK293T, absence or presence of Ca2+",bound CaM in a Ca^2+-dependent manner
same,Number of binding events observed,CaM12,single binding event
same,Chemical shift perturbations (CSPs),15N-labeled CaM12,observed predominantly in the C-lobe; also recorded: more CSPs in the C-lobe than WT CaM
same,Number of binding events observed,WT CaM,single binding event
same,Chemical shift perturbations (CSPs),15N-labeled WT CaM,observed predominantly in the C-lobe
hTRPA1^Δ1109–1119: hTRPA1 truncation lacking only the terminal 11 amino acids (protein) MKRSLRKMWRPGEKKEPQGVVYEDVPDDTEDFKESLKVVFEGSAYGLQNFNKQKKLKRCDDMDTFFLHYAAAEGQIELMEKITRDSSLEVLHEMDDYGNTPLHCAVEKNQIESVKFLLSRGANPNLRNFNMMAPLHIAVQGMNNEVMKVLLEHRTIDVNLEGENGNTAVIIACTTNNSEALQILLKKGAKPCKSNKWGCFPIHQAAFSGSKECMEIILRFGEEHGYSRQLHINFMNNGKATPLHLAVQNGDLEMIKMCLDNGAQIDPVEKGRCTAIHFAATQGATEIVKLMISSYSGSVDIVNTTDGCHETMLHRASLFDHHELADYLISVGADINKIDSEGRSPLILATASASWNIVNLLLSKGAQVDIKDNFGRNFLHLTVQQPYGLKNLRPEFMQMQQIKELVMDEDNDGCTPLHYACRQGGPGSVNNLLGFNVSIHSKSKDKKSPLHFAASYGRINTCQRLLQDISDTRLLNEGDLHGMTPLHLAAKNGHDKVVQLLLKKGALFLSDHNGWTALHHASMGGYTQTMKVILDTNLKCTDRLDEDGNTALHFAAREGHAKAVALLLSHNADIVLNKQQASFLHLALHNKRKEVVLTIIRSKRWDECLKIFSHNSPGNKCPITEMIEYLPECMKVLLDFCMLHSTEDKSCRDYYIEYNFKYLQCPLEFTKKTPTQDVIYEPLTALNAMVQNNRIELLNHPVCKEYLLMKWLAYGFRAHMMNLGSYCLGLIPMTILVVNIKPGMAFNSTGIINETSDHSEILDTTNSYLIKTCMILVFLSSIFGYCKEAGQIFQQKRNYFMDISNVLEWIIYTTGIIFVLPLFVEIPAHLQWQCGAIAVYFYWMNFLLYLQRFENCGIFIVMLEVILKTLLRSTVVFIFLLLAFGLSFYILLNLQDPFSSPLLSIIQTFSMMLGDINYRESFLEPYLRNELAHPVLSFAQLVSFTIFVPIVLMNLLIGLAVGDIAEVQKHASLKRIAMQVELHTSLEKKLPLWFLRKVDQKSTIVYPNKPRSGGMLFHIFCFLFCTGEIRQEIPNADKSLEMEILKQKYRLKDLTFLLEKQHELIKLIIQKMEIISETEDDDSHCSFQDRFKKEQMEQRNSRWNTVLR,AITC sensitivity versus WT hTRPA1,[2]; Ca2+-free,slightly reduced AITC sensitivities
same,Gating kinetics and peak current amplitudes,"[2]; absence of Ca2+, activation and closing at +80 mV, n=8",not significantly different from WT hTRPA1
same,CaM binding at basal Ca2+ concentration,"CaM (Calmodulin-agarose); basal Ca2+, n=3 independent experiments",failed to bind CaM
same,Co-localization with WT CaM (deconvolved IF images),V5-tagged WT CaM,greatly reduced co-localization
same,Pearson's correlation coefficient (R) of CaM:TRPA1 co-localization,"V5-tagged WT CaM; Δ1109–1119 compared to WT, n=41 or 40 cells, ***p=0.0002",significant reduction in the CaM:TRPA1 co-localization
same,TRPA1 biotinylation with TurboID-CaM C-lobe,TurboID-CaM C-lobe,reduced biotinylation
same,Basal and agonist-evoked channel activity compared to WT hTRPA1,[3],increased basal and agonist-evoked activity
same,Potentiation by extracellular Ca2+,[4]; 250 µM AITC,rapid potentiation
same,Residual activity after extracellular Ca2+ (of initial activity),"[4]; 5 minutes after 1.8 mM extracellular Ca2+, n=10 or 12 oocytes",20–30%
same,Increase in translocated charge versus WT hTRPA1,[4]; +80 mV,5 fold
same,Slowing of potentiation versus WT hTRPA1,[4]; +80 mV,~ 1.8 fold
same,Slowing of desensitization versus WT hTRPA1,"[4]; +80 mV, n=10 or 12 oocytes",16 fold
same,Increase in translocated charge versus WT hTRPA1,[4]; −80 mV,"large, albeit nonsignificant increase"
same,Slowing of potentiation versus WT hTRPA1,[4]; −80 mV,~ 3 fold
same,Slowing of desensitization versus WT hTRPA1,"[4]; −80 mV, n=10 or 12 oocytes",10 fold
WT hTRPA1: wild type human TRPA1 channel (protein) MKRSLRKMWRPGEKKEPQGVVYEDVPDDTEDFKESLKVVFEGSAYGLQNFNKQKKLKRCDDMDTFFLHYAAAEGQIELMEKITRDSSLEVLHEMDDYGNTPLHCAVEKNQIESVKFLLSRGANPNLRNFNMMAPLHIAVQGMNNEVMKVLLEHRTIDVNLEGENGNTAVIIACTTNNSEALQILLKKGAKPCKSNKWGCFPIHQAAFSGSKECMEIILRFGEEHGYSRQLHINFMNNGKATPLHLAVQNGDLEMIKMCLDNGAQIDPVEKGRCTAIHFAATQGATEIVKLMISSYSGSVDIVNTTDGCHETMLHRASLFDHHELADYLISVGADINKIDSEGRSPLILATASASWNIVNLLLSKGAQVDIKDNFGRNFLHLTVQQPYGLKNLRPEFMQMQQIKELVMDEDNDGCTPLHYACRQGGPGSVNNLLGFNVSIHSKSKDKKSPLHFAASYGRINTCQRLLQDISDTRLLNEGDLHGMTPLHLAAKNGHDKVVQLLLKKGALFLSDHNGWTALHHASMGGYTQTMKVILDTNLKCTDRLDEDGNTALHFAAREGHAKAVALLLSHNADIVLNKQQASFLHLALHNKRKEVVLTIIRSKRWDECLKIFSHNSPGNKCPITEMIEYLPECMKVLLDFCMLHSTEDKSCRDYYIEYNFKYLQCPLEFTKKTPTQDVIYEPLTALNAMVQNNRIELLNHPVCKEYLLMKWLAYGFRAHMMNLGSYCLGLIPMTILVVNIKPGMAFNSTGIINETSDHSEILDTTNSYLIKTCMILVFLSSIFGYCKEAGQIFQQKRNYFMDISNVLEWIIYTTGIIFVLPLFVEIPAHLQWQCGAIAVYFYWMNFLLYLQRFENCGIFIVMLEVILKTLLRSTVVFIFLLLAFGLSFYILLNLQDPFSSPLLSIIQTFSMMLGDINYRESFLEPYLRNELAHPVLSFAQLVSFTIFVPIVLMNLLIGLAVGDIAEVQKHASLKRIAMQVELHTSLEKKLPLWFLRKVDQKSTIVYPNKPRSGGMLFHIFCFLFCTGEIRQEIPNADKSLEMEILKQKYRLKDLTFLLEKQHELIKLIIQKMEIISETEDDDSHCSFQDRFKKEQMEQRNSRWNTVLRAVKAKTHHLEP,CaM binding (CaM-agarose enrichment),"CaM (Calmodulin-agarose); 0.1 µM Ca2+ (resting cytosolic), HEK293T lysate, immunoblot, n=11",robust interaction
same,CaM binding (CaM-agarose enrichment),"CaM (Calmodulin-agarose); absence of Ca2+ (0 µM), HEK293T lysate, immunoblot",failed to bind CaM
same,CaM binding (CaM-agarose enrichment),"CaM (Calmodulin-agarose); intermediate (500 µM) and extracellular (2 mM) Ca2+, n=11",stepwise decrease in binding
same,Co-localization with WT CaM (deconvolved IF images),V5-tagged WT CaM,pronounced co-localization
same,Increase in TRPA1 biotinylation with TurboID-CaM C-lobe versus TurboID,TurboID-CaM C-lobe,approximately 40%
same,Desensitization with 10 mM versus 1.8 mM extracellular Ca2+,"[4]; 250 µM AITC, 125 µM niflumic acid, n=9",desensitize faster
same,Potentiation by extracellular Ca2+,[4]; 250 µM AITC,rapid potentiation
same,Desensitization time constant,"[4]; +80 mV, 250 µM AITC",12.5 s
same,Potentiation time constant,"[4]; +80 mV, 250 µM AITC",2.2 s
same,Desensitization after extracellular Ca2+ addition,[4]; within 25 seconds of 1.8 mM Ca2+,nearly complete desensitization
same,Desensitization time constant,"[4]; −80 mV, 250 µM AITC",11.9 s
same,Potentiation time constant,"[4]; −80 mV, 250 µM AITC",2.7 s
